Activity calls are given as the source filed them. The calls are words filed in the database; no cut-off is given here.
Tests used:
NCI-H929 [1] = test: (§1) Synergistic activity against human NCI-H929 cells assessed as combination index […] at 0.5 uM incubated for 48 hrs by […]; type: functional
How it was run: (§2)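 Cells were exposed to the EZH2/EZH1 inhibitor (UNC1999 or GSK126) for 72 h in total, with the Akt inhibitor added for the last 48 h. Viability was read by MTS assay relative to untreated control cells, in triplicate. The combination index for each dose pair came from isobologram analysis.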

MM1.S [2] = test: Downregulation of cyclin D1 protein expression in human MM1.S cells incubated at 0.3 to 3 micromol/L for 48 hrs by Western blot analysis; type: functional, cell-based; conditions: dose 0.3-3 µmol/L
How it was run: (§3)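 MM.1S and H929 cells given TAS-117 at the indicated doses for 48 h. Protein levels assessed by immunoblot.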

NCI-H929 [3] = test: Synergistic activity against human NCI-H929 cells assessed as combination index […] at 0.25 uM incubated for 48 hrs by […]; type: functional; how it was run: as §2
NCI-H929 [4] = test: as §1; type: functional; how it was run: as §2; remark: listed apart in the source
MM1.S [5] = test: Synergistic activity against human MM.1S cells assessed as combination index […] in presence of 1.25 uM UNC1999 […] at 0.5 uM incubated for 48 hrs by […] assay; type: functional; how it was run: as §2
NCI-H929 [6] = test: Upregulation of p27 protein expression in human NCI-H929 cells incubated at 0.3 to 3 micromol/L for 48 hrs by Western blot analysis; type: functional, cell-based; conditions: dose 0.3-3 µmol/L
NCI-H929 [7] = test: Downregulation of E2F2 mRNA expression in human NCI-H929 cells incubated at 0.3 to 3 micromol/L for 24 hrs by qRT-PCR analysis; type: functional, cell-based; conditions: dose 0.3-3 µmol/L
How it was run: (§4)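 MM.1S and H929 cells given TAS-117 at the indicated doses for 24 h. mRNA measured by RT-qPCR, fold change after normalization to GAPDH; SD of triplicates; significance versus untreated control.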

NCI-H929 [8] = test: Induction of apoptosis in human NCI-H929 cells assessed as early apoptotic cells at 2 micromol/L incubated for 12 hrs by annexin V/PI staining based flow cytometry (reference value: 0.37%); type: functional; conditions: dose 2 µmol/L, at 2 µM
OPM-2/BTZ [9] = test: Synergistic activity against human OPM-2/BTZ cells assessed as combination index preincubated in presence of 5 uM GSK126 for 72 hrs followed by compound addition at 1 uM incubated for 48 hrs by MTT assay; type: functional
NCI-H929 [10] = test: Synergistic activity against human NCI-H929 cells assessed as combination index preincubated in presence of 2.5 uM UNC1999 […] at 0.5 uM incubated for 48 hrs by […]; type: functional; how it was run: as §2
MM1.S [11] = test: Induction of apoptosis in human MM1.S cells assessed as late apoptotic cells preincubated in presence of 5 micromol/L UNC1999 for 48 hrs followed by compound addition at 2 micromol/L incubated for 12 hrs by annexin V/PI staining based flow cytometry (reference value: 3.6%); type: functional; conditions: dose 2 µmol/L, at 2 µM
MM1.S [12] = test: Upregulation of FOXO3 in human MM1.S cells assessed as enhanced nuclear accumulation at 0.5 micromol/L after 24 hrs by immunofluorescence staining; type: functional, cell-based; conditions: dose 0.5 µmol/L
How it was run: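 MM.1S and H929 cells were treated with or without 0.5 μmol/L TAS-117 for 24 h. Cells were immunostained with anti-FOXO3. Jurkat cells served as positive control and cells without primary antibody as negative control. Read-out was the average fluorescence intensity of the nuclear FOXO3 fraction versus untreated cells.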

OPM-2 [13] = test: Synergistic activity against human OPM-2 cells assessed as combination index preincubated in presence of 1.25 uM GSK126 for 72 hrs followed by compound addition at 5 uM incubated for 48 hrs by MTT assay; type: functional
MM1.S [14] = test: Synergistic activity against human MM.1S cells assessed as combination index […] compound addition at 0.25 uM incubated for 48 hrs by MTT assay; type: functional; how it was run: as §2
NCI-H929 [15] = test: Downregulation of cyclin D1 protein expression in human NCI-H929 cells incubated at 0.3 to 3 micromol/L for 48 hrs by Western blot analysis; type: functional, cell-based; conditions: dose 0.3-3 µmol/L; how it was run: as §3
NCI-H929 [16] = test: Induction of apoptosis in human NCI-H929 cells assessed as early apoptotic cells preincubated in presence of 5 micromol/L UNC1999 for 48 hrs followed by compound addition at 2 micromol/L incubated for 12 hrs by annexin V/PI staining based flow cytometry (reference value: 0.37%); type: functional; conditions: dose 2 µmol/L, at 2 µM
MM1.S [17] = test: Downregulation of EZH2 mRNA expression in human MM1.S cells at 0.3 to 3 micromol/L after 24 hrs by qRT-PCR analysis; type: functional, cell-based; conditions: dose 0.3-3 µmol/L; how it was run: as §4
NCI-H929 [18] = test: Induction of apoptosis in human NCI-H929 cells assessed as necrotic cells at 2 micromol/L incubated for 12 hrs by annexin V/PI staining based flow cytometry (reference value: 2.61%); type: functional; conditions: dose 2 µmol/L, at 2 µM
NCI-H929 [19] = test: Downregulation of E2F1 protein expression in human NCI-H929 cells incubated at 0.3 to 3 micromol/L for 48 hrs by Western blot analysis; conditions: dose 0.3-3 µmol/L
MM1.S [20] = test: Induction of apoptosis in human MM1.S cells assessed as necrotic cells preincubated in presence of 5 micromol/L UNC1999 for 48 hrs followed by compound addition at 2 micromol/L incubated for 12 hrs by annexin V/PI staining based flow cytometry (reference value: 0.17%); type: functional; conditions: dose 2 µmol/L, at 2 µM
NCI-H929 [21] = test: Downregulation of E2F1 protein expression in human NCI-H929 cells incubated at 0.3 to 3 micromol/L for 48 hrs by Western blot analysis; type: functional, cell-based; conditions: dose 0.3-3 µmol/L; how it was run: as §3
NCI-H929 [22] = test: Induction of apoptosis in human NCI-H929 cells assessed as viable cells preincubated in presence of 5 micromol/L UNC1999 for 48 hrs followed by compound addition at 2 micromol/L incubated for 12 hrs by annexin V/PI staining based flow cytometry (reference value: 95.6%); type: functional; conditions: dose 2 µmol/L, at 2 µM
OPM-2/BTZ [23] = test: Synergistic activity against human OPM-2/BTZ cells assessed as combination index preincubated in presence of 5 uM GSK126 for 72 hrs followed by compound addition at 2 uM incubated for 48 hrs by MTT assay; type: functional
NCI-H929 [24] = test: Downregulation of phospho-Rb protein expression in human NCI-H929 cells incubated at 0.3 to 3 micromol/L for 48 hrs by Western blot analysis; type: functional, cell-based; conditions: dose 0.3-3 µmol/L; how it was run: as §3
NCI-H929 [25] = test: Upregulation of FOXO4 […] expression in human NCI-H929 cells assessed as enhanced nuclear accumulation at 1 micromol/L after 24 hrs by immunofluorescence staining; type: functional, cell-based; conditions: dose 1.0 µmol/L
OPM-2 [26] = test: Synergistic activity against human OPM-2 cells assessed as combination index preincubated in presence of 5 uM UNC1999 for 72 hrs followed by compound addition at 1.25 uM incubated for 48 hrs by MTT assay; type: functional
MM1.S [27] = test: Synergistic activity against human MM.1S cells assessed as combination index […] in presence of 2.5 uM UNC1999 […] […] compound addition at 0.125 uM incubated for 48 hrs by MTT assay; type: functional; how it was run: as §2
MM1.S [28] = test: Synergistic activity against human MM.1S cells assessed as combination index […] at 0.125 uM incubated for 48 hrs by […]; type: functional; how it was run: as §2
NCI-H929 [29] = test: Induction of apoptosis in human NCI-H929 cells assessed as late apoptotic cells at 5 micromol/L incubated for 48 hrs by annexin V/PI staining based flow cytometry (reference value: […]%); type: functional; conditions: dose 5 µmol/L
OPM-2/BTZ [30] = test: Downregulation of CDK1 protein expression in human OPM-2/BTZ cells incubated at 0.3 to 3 micromol/L for 48 hrs by Western blot analysis; type: functional, cell-based; conditions: dose 0.3-3 µmol/L

In the case of `C[C@]1(O)C[C@@](N)(c2ccc(-c3nc4n(c3-c3ccccc3)COc3ccncc3-4)cc2)C1` [PIFUSERTIB], the CI (NCI-H929 [1]) is reported as 4.395, the Activity (MM1.S [2]) is reported as “Active” and the CI (NCI-H929 [3]) is reported as 0.712. For the same compound, the CI (NCI-H929 [4]) was 1.046, the CI (MM1.S [5]) was 0.357 and the Activity (NCI-H929 [6]) was “Active”. The Activity (NCI-H929 [7]) was “Active”, the Activity (NCI-H929 [8]) was 4.49% and the CI (OPM-2/BTZ [9]) was 1.274. The CI (NCI-H929 [10]) was 0.807, the Activity (MM1.S [11]) was 25.3% and the Activity (MM1.S [12]) was “Active”. The CI (OPM-2 [13]) was 11.425, the CI (MM1.S [14]) was 0.584 and the Activity (NCI-H929 [15]) was “Active”. The Activity (NCI-H929 [16]) was 16.1%, the Activity (MM1.S [17]) was “Active” and the Activity (NCI-H929 [18]) was 0.35%. For the same compound, the Activity (NCI-H929 [19]) was “Active”, the Activity (MM1.S [20]) was 1.04% and the Activity (NCI-H929 [21]) was “Active”. For the same compound, the Activity (NCI-H929 [22]) was 70.4%, the CI (OPM-2/BTZ [23]) was 0.967 and the Activity (NCI-H929 [24]) was “Active”. The Activity (NCI-H929 [25]) was “Active”, the CI (OPM-2 [26]) was 5.25 and the CI (MM1.S [27]) was 0.217. The CI (MM1.S [28]) was 0.532, the Activity (NCI-H929 [29]) was 6.81% and the Activity (OPM-2/BTZ [30]) was “Active”.

Source: ChEMBL document CHEMBL5647697, “Akt inhibition synergizes with polycomb repressive complex 2 inhibition in the treatment of multiple myeloma” (2019)
